pKd: −log10 of the molar value.
Tests used:
[1] = Ratio of drug level in human LNCAP cells xenografted in C.B.-17/Icr +/+ Jcl mouse to blood of C.B.-17/Icr +/+ Jcl mouse xenografted with human LNCAP and PC3 cells at 25.9 MBq, iv after 3 hrs; assay type: ADME, organism-based; details: LNCAP tumour xenograft relative to blood
Outline: (§1)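 Tumor-to-blood and tumor-to-muscle ratios were calculated from %ID/g values in ¹²⁵I-tracer biodistribution in LNCaP/PC-3 xenografted mice. Tail-vein dosing, n=4 per time point, sacrifice at 2 min, 30 min, 1, 3 or 6 h.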

Kidney [2] = test: Biodistribution in kidney of C.B.-17/Icr […] Jcl mouse xenografted with human LNCAP and PC3 cells at 25.9 MBq, iv after 3 hrs; assay type: ADME, organism-based; details: in vivo
Outline: (§2)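 ¹²⁵I-labelled tracer given iv by tail vein to mice (22–24 g) bearing LNCaP (left shoulder) and PC-3 (right shoulder) xenografts of about 5–10 mm, grown from 1–5 × 10⁶ cells in 1:1 Matrigel. n=4 per time point; decapitated at 2 min, 30 min, 1, 3, 6 h. Tissues weighed and counted; uptake as %ID/g, mean ± SD.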

LNCaP [3] = test: Biodistribution in LNCAP cells in C.B.-17/Icr +/+ Jcl mouse xenografted with human LNCAP and PC3 cells at 25.9 MBq, iv after 30 mins in presence of 2-PMPA; assay type: ADME, organism-based; details: in vivo, 0.5 h
Outline: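 Blocking study: ¹²⁵I-labelled tracer coinjected iv by tail vein with 2-PMPA (50 mg/kg) in LNCaP/PC-3 xenograft-bearing mice (22–24 g). Mice decapitated 30 min after injection; tissues weighed and counted; uptake as %ID/g.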

[4] = Distribution coefficient, log D of the compound; assay type: physicochemical; details: octanol/water
Blood = test: Biodistribution in blood of C.B.-17/Icr +/+ Jcl mouse xenografted with human LNCAP and PC3 cells at 25.9 MBq, iv after 3 hrs; assay type: ADME, organism-based; details: in vivo; outline: as §2
Nucleic Acid [5] = test: Ratio of drug level in human LNCAP cells xenografted in C.B.-17/Icr +/+ Jcl mouse to muscle of C.B.-17/Icr +/+ Jcl mouse xenografted with human LNCAP and PC3 cells at 25.9 MBq, iv after 30 mins; assay type: ADME, organism-based; details: in vivo, 0.5 h; outline: as §1
Stomach = test: Biodistribution in stomach of C.B.-17/Icr +/+ Jcl mouse xenografted with human LNCAP and PC3 cells at 25.9 MBq, iv after 1 hr; assay type: ADME, organism-based; details: in vivo
Outline: (§3)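 Radioiodinated (¹²⁵I) tracer given by tail-vein injection to mice bearing LNCaP (left shoulder) and PC-3 (right shoulder) xenografts, 22–24 g, grown to about 5–10 mm. Groups of n=4 were decapitated at 2 min, 30 min, 1 h, 3 h or 6 h. Tissues were weighed and counted, and uptake was expressed as %ID/g (mean ± SD).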

Serum = test: Drug degradation in C.B.-17/Icr +/+ Jcl mouse serum after 18 hrs; assay type: ADME, cell-free
Outline: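 Serum came from heart blood of isoflurane-anesthetized male C.B.-17/Icr +/+ mice (20–22 g), centrifuged at 1,500 × g and stored at −80 °C. ¹²⁵I tracer was incubated in serum at 37 °C, then methanol was added. The sample was centrifuged at 5,000 × g, passed through a 0.45 μm filter, and analyzed by radio-HPLC for intact tracer versus degradation peaks.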

Lung = test: Biodistribution in lung of C.B.-17/Icr +/+ Jcl mouse xenografted with human LNCAP and PC3 cells at 25.9 MBq, iv after 6 hrs; assay type: ADME, organism-based; details: in vivo; outline: as §3
PC-3 = test: Biodistribution in PC3 cells in C.B.-17/Icr +/+ Jcl mouse xenografted with human LNCAP and PC3 cells at 25.9 MBq, iv after 2 mins; assay type: ADME, organism-based; details: in vivo; outline: as §2
Spleen [6] = test: Biodistribution in spleen of C.B.-17/Icr +/+ Jcl mouse xenografted with human LNCAP and PC3 cells at 25.9 MBq, iv after 30 mins; assay type: ADME, organism-based; details: in vivo, 0.5 h; outline: as §3
Nucleic Acid [7] = test: Ratio of drug level in human PC3 cells xenografted in C.B.-17/Icr +/+ Jcl mouse to muscle of C.B.-17/Icr +/+ Jcl mouse xenografted with human LNCAP and PC3 cells at 25.9 MBq, iv after 1 hr; assay type: ADME, organism-based; details: in vivo
Outline: (§4)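 Mice (22–24 g) carried PC-3 (right shoulder) and LNCaP (left shoulder) tumors, raised by injecting 1–5 × 10⁶ cells in 1:1 PBS/Matrigel and used at about 5–10 mm diameter. [¹²⁵I]-tracer was given via the tail vein, n=4 per time point, and mice were decapitated at 2 min, 30 min, 1, 3 or 6 h. Tissues were weighed and γ-counted as %ID/g. Tumor/blood and tumor/muscle ratios were taken from %ID/g, mean ± SD.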

Nucleic Acid [8] = test: Ratio of drug level in human LNCAP cells xenografted in C.B.-17/Icr +/+ Jcl mouse to muscle of C.B.-17/Icr +/+ Jcl mouse xenografted with human LNCAP and PC3 cells at 25.9 MBq, iv after 6 hrs; assay type: ADME, organism-based; details: in vivo; outline: as §1
[9] = Ratio of drug level in human PC3 cells xenografted in C.B.-17/Icr +/+ Jcl mouse to blood of C.B.-17/Icr +/+ Jcl mouse xenografted with human LNCAP and PC3 cells at 25.9 MBq, iv after 30 mins; assay type: ADME, organism-based; details: PC3 tumour xenograft relative to blood; outline: as §4
Spleen [10] = test: Biodistribution in spleen of C.B.-17/Icr +/+ Jcl mouse xenografted with human LNCAP and PC3 cells at 25.9 MBq, iv after 6 hrs; assay type: ADME, organism-based; details: in vivo; outline: as §3
Muscle tissue = test: Biodistribution in muscle of C.B.-17/Icr +/+ Jcl mouse xenografted with human LNCAP and PC3 cells at 25.9 MBq, iv after 30 mins; assay type: ADME, organism-based; details: in vivo, 0.5 h; outline: as §3
Heart = test: Biodistribution in heart of C.B.-17/Icr +/+ Jcl mouse xenografted with human LNCAP and PC3 cells at 25.9 MBq, iv after 2 mins; assay type: ADME, organism-based; details: in vivo; outline: as §2
[11] = target: Glutamate carboxypeptidase 2 (Homo sapiens, UniProt Q04609); test: Binding affinity to PSMA in human LNCaP cells after 1 hr by gamma counting; assay type: cell-based
Sequence of Glutamate carboxypeptidase 2 (Q04609 whole entry): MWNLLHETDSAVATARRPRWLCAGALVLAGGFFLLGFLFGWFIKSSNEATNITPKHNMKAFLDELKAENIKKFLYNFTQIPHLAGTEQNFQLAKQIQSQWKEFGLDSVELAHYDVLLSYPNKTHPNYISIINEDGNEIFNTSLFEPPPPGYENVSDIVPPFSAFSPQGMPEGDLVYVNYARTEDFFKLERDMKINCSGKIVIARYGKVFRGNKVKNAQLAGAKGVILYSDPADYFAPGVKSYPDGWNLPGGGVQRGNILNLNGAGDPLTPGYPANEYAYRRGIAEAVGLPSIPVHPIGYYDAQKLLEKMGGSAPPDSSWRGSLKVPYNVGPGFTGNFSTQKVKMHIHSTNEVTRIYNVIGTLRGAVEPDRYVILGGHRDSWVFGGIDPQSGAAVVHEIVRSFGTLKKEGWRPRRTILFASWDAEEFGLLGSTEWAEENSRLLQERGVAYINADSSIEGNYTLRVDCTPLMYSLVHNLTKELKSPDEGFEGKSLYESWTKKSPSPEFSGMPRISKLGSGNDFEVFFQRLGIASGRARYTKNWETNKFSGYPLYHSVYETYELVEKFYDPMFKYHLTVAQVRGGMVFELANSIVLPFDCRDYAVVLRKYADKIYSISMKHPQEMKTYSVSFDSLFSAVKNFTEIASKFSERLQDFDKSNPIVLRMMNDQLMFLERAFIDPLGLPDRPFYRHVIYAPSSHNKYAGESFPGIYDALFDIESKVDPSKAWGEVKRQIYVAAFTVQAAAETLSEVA
Outline: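 LNCaP cells plated at 4 × 10⁵ cells/well and grown 48 h (37 °C/5% CO₂), then washed with RPMI 1640 containing 0.5% BSA. Saturation binding used ¹²⁵I-labelled ligand (specific activity 81.4 kBq/nmol), 1 h at 37 °C; nonspecific binding measured with 100 µM non-radioactive iodinated compound. Cells washed, lysed in 0.2 N NaOH, gamma-counted; Kd from Scatchard plots.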

Intestine = test: Biodistribution in intestine of C.B.-17/Icr […] Jcl mouse xenografted with human LNCAP and PC3 cells at 25.9 MBq, iv after 6 hrs; assay type: ADME, organism-based; details: in vivo; outline: as §2
LNCaP [12] = test: Biodistribution in LNCAP cells in C.B.-17/Icr +/+ Jcl mouse xenografted with human LNCAP and PC3 cells at 25.9 MBq, iv after 1 hr; assay type: ADME, organism-based; details: in vivo; outline: as §2
Kidney [13] = test: Biodistribution in kidney of C.B.-17/Icr […] Jcl mouse xenografted with human LNCAP and PC3 cells at 25.9 MBq, iv after 1 hr; assay type: ADME, organism-based; details: in vivo; outline: as §2
Nucleic Acid [14] = test: Ratio of drug level in human LNCAP cells to human PC3 cells xenografted in C.B.-17/Icr […] Jcl mouse at 25.9 MBq, iv after 30 mins; assay type: ADME, organism-based; details: in vivo, 0.5 h

Kp at 3 h [1]: 13.8
Drug uptake (Kidney [2]): 110 % ID/g
Drug uptake (LNCaP [3]): Not Active
logD [4]: -1.97
Drug uptake (Blood): 0.7 % ID/g
Ratio (Nucleic Acid [5]): 11.1
Drug uptake (Stomach): 1 %ID
Stability (Serum): Unstable
Drug uptake (Lung): 0.9 % ID/g
Drug uptake (PC-3): 2.7 % ID/g
Drug uptake (Spleen [6]): 43.3 % ID/g
Ratio (Nucleic Acid [7]): 1.6
Ratio (Nucleic Acid [8]): 76.7
Kp at 0.5 h [9]: 0.7
Drug uptake (Spleen [10]): 9.7 % ID/g
Drug uptake (Muscle tissue): 0.6 % ID/g
Drug uptake (Heart): 5.4 % ID/g
pKd [11]: 8.11
Drug uptake (Intestine): 5.3 % ID/g
Drug uptake (LNCaP [12]): 7 % ID/g
Drug uptake (Kidney [13]): 92.8 % ID/g
Ratio (Nucleic Acid [14]): 10.1
Compound: O=C(O)CC[C@H](NC(=O)N[C@@H](CSC1CC(=O)N(CCCC[C@H](NC(=O)CNC(=O)c2cccc([125I])c2)C(=O)O)C1=O)C(=O)O)C(=O)O (some centres not stated)

— ChEMBL document CHEMBL2429791, “Preparation of asymmetric urea derivatives that target prostate-specific membrane antigen for SPECT imaging” (J Med Chem, 2013)
